Experimental findings from ChEMBL document CHEMBL3785020, “Discovery of novel sesquistilbene indanone analogues as potent anti-inflammatory agents” (Eur J Med Chem, 2016) are described below.

Structures are written as SMILES. Values after ≈ are worked out from the molar mass of the structure shown. Active and inactive are the calls of the source. The calls are words filed in the database; no cut-off is given here.

The subject of data set [1] is RAW264.7. The experiment in a line: Antiinflammatory activity against LPS-induced mouse RAW264.7 cells assessed as inhibition of NO production at 50 uM preincubated for 4 hrs followed by LPS stimulation for 24 hrs by Griess reaction. The format is functional. The method in brief: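 RAW264.7 cells in DMEM with 5% FBS at 37 °C and 5% CO2 were pretreated at 50 µM for 4 h, then stimulated with or without LPS (1 µg/mL) for 24 h. Nitrite in the supernatant was measured by Griess reagent at 540 nm against a NaNO2 standard curve. At least three independent experiments, each in duplicate; means ± SEM.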

Data set [2] in a line: Lipophilicity, logP of the compound. The format is physicochemical. The conditions noted are these: octanol/water.
Data set [3] concerns Mus musculus. The experiment in a line: Acute toxicity in po dosed Kunming mouse after 14 days by Bliss method. To be noted: in vivo, 336 h.
The nature of data set [4]: Solubility in water at pH 1.2. The format is physicochemical.
A short description of data set [5]: Solubility in water at pH 6.8. Format: physicochemical.
The test system of data set [6] is Mus musculus. The data set can be described thus: Acute toxicity in ip dosed Kunming mouse assessed as mortality after 7 days by Bliss method. The format is organism-based. The conditions noted are these: in vivo, 168 h.
Data set [7] is described as follows: (§1) Acute toxicity in ip dosed Kunming mouse after 14 days by Bliss method. Format: organism-based. To be noted: Kunming, in vivo.
The subject of data set [8] is RAW264.7. The data set can be described thus: Antiinflammatory activity against LPS-induced mouse RAW264.7 cells assessed as inhibition of NO production at preincubated for 4 hrs followed by LPS stimulation for 24 hrs by Griess reaction. Format: functional, cell-based. In short, it runs like this:
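Cells were pretreated for 4 h, then stimulated with LPS (1 µg/mL) for 24 h. Supernatant was mixed with an equal volume of Griess reagent, and nitrite was read at 540 nm against a NaNO2 standard curve. IC50 was obtained by curve fitting.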

The test system of data set [9] is RAW264.7. The experiment in a line: Cytotoxicity against mouse RAW264.7 cells assessed as cell viability up to 50 uM by MTT assay. Format: cell-based. In short, it runs like this:
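MTT assay after 12.5-50 µM treatment with LPS stimulation for 24 h. Medium was replaced, then MTT was added to a final 0.5 mg/mL and incubated 4 h at 37 °C. Formazan was dissolved in DMSO and absorbance read at 570 nm. At least three independent experiments in duplicate.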

Data set [10] can be described thus: Solubility in water at pH 7.4. The format is physicochemical.
The test system of data set [11] is Mus musculus. The description is as §1. Format: organism-based. To be noted: in vivo, 336 h.
Data set [12] relates to RAW264.7. The experiment in a line: Effect of ERK phosphorylation in LPS-induced mouse RAW264.7 cells preincubated with the compound followed by LPS-stimulation for 45 mins by Western blot analysis. The format is cell-based.
The subject of data set [13] is RAW264.7. The experiment in a line: Inhibition of JNK phosphorylation in LPS-induced mouse RAW264.7 cells preincubated with the compound followed by LPS-stimulation for 45 mins by Western blot analysis. Format: cell-based.
For data set [14], the system named is RAW264.7. The experiment in a line: Antiinflammatory activity against LPS-induced mouse RAW264.7 cells assessed as downregulation of COX2 expression preincubated for 4 hrs followed by LPS stimulation for 24 hrs by Western blot analysis. Format: functional, cell-based. In short, it runs like this:
(§2)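 Cells serum-starved overnight, pretreated at 12.5-50 µM, then stimulated with LPS 1 µg/mL for 24 h. Whole-cell lysates were made in RIPA buffer with protease and phosphatase inhibitors, and 30 µg protein was loaded. Blots used iNOS (1:500) or COX-2 (1:10000) antibodies with HRP secondary and ECL detection. Signals were normalised to β-actin and expressed as fold of control. At least three independent experiments, each in duplicate.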

In data set [15] the test system is RAW264.7. The data set can be described thus: Antiinflammatory activity against LPS-induced mouse RAW264.7 cells assessed as downregulation of iNOS expression preincubated for 4 hrs followed by LPS stimulation for 24 hrs by Western blot analysis. The format is functional, cell-based. In short, it runs like this: as §2
In data set [16] the test system is RAW264.7. The data set can be described thus: Downregulation of TLR4 expression in LPS-induced mouse RAW264.7 cells preincubated with compound followed by LPS-stimulation for 45 mins by Western blot analysis. The format is functional, cell-based.
Data set [17] deals with Transcription factor p65 (Mus musculus) (UniProt Q04207). The data set can be described thus: Inhibition of LPS-stimulated NFkappaB p65 nuclear translocation in mouse RAW264.7 cells preincubated with compound followed by LPS-stimulation for 2 hrs by Western blot analysis. Format: cell-based. The method in brief:
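Cells were pretreated at 12.5-50 µM, then stimulated with LPS (1 µg/mL) for 2 h. Nuclear and cytoplasmic fractions were prepared with an extraction kit and blotted for NF-κB p65 (1:1000). β-actin was the cytoplasmic loading control and lamin the nuclear one. At least three independent experiments in duplicate.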

Data set [18] has as its target MAP kinase p38 (Mus musculus) (UniProt P47811+O08911+Q9WUI1+Q9Z1B7). The experiment in a line: Effect of p38 phosphorylation in LPS-induced mouse RAW264.7 cells preincubated with the compound followed by LPS-stimulation for 45 mins by Western blot analysis. Format: cell-based.

Transcription factor p65 (Mus musculus), sequence (Q04207 whole entry): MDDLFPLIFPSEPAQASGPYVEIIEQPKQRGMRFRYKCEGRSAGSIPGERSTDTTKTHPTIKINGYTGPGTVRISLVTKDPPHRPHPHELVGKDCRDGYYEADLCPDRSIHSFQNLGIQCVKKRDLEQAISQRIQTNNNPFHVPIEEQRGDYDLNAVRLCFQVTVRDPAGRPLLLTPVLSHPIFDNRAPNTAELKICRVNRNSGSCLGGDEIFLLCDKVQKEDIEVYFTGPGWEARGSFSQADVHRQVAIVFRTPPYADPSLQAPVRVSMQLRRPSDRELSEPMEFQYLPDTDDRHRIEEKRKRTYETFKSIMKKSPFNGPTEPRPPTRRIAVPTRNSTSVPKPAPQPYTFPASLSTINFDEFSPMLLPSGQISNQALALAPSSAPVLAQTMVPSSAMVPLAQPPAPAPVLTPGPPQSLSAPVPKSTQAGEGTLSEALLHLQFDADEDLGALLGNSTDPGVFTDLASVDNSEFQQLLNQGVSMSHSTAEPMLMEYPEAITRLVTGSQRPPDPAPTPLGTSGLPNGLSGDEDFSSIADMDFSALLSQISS

As to `COc1cc(OC)cc([C@@H]2C(=O)c3cc(OC)cc(OC)c3[C@H]2c2ccc(OCc3ccccc3)cc2)c1` (relative stereo), the inhibition at 50 µM in data set [1] worked out at 65.8%. As for `COc1cc(OC)cc(C2C(O)c3cc(OC)cc(OC)c3C2c2ccccc2)c1` (configuration not stated), in [1], the inhibition at 50 µM came to 76.3%. With `COc1cc(OC)cc([C@@H]2C(=O)c3cc(OC)cc(OC)c3[C@H]2c2ccc(C(F)(F)F)cc2)c1` (relative stereo), the inhibition at 50 µM in [1] was 71.8%. On the same count and under the same terms, the same measure for `COc1ccc([C@@H]2C(=O)c3ccc(OC)cc3[C@H]2c2ccc(C(F)(F)F)cc2)cc1` (relative stereo): 80%. `COc1cc(OC)cc([C@@H]2C(=O)c3cc(OC)cc(OC)c3[C@H]2c2ccccc2)c1` (relative stereo): the inhibition at 50 µM in data set [1] came out at 69.2%.

Take `COc1cc(OC)cc([C@@H]2C(=O)c3cc(OC)cc(OC)c3[C@H]2c2ccc(OC(F)(F)F)cc2)c1` (relative stereo): the inhibition at 50 µM in data set [1] was found to be 65.6%.

For `COc1ccc([C@@H]2C(=O)c3ccc(OC)cc3[C@H]2c2ccc(F)cc2)cc1`, the inhibition at 50 µM in [1] is 85.9%. Take `COc1ccc(C2C(=O)c3ccc(OC)cc3C2c2ccccc2)cc1` (racemic) [listing 1 of 2 here]: the log partition coefficient (logP) in data set [2] was 1.77. Further, the Activity entry is on record as “Dose-dependent effect” in data set [3], “Toxic” in data set [6] and “Non-toxic” in data set [9]. For the same compound, the solubility in data set [4] is 38.3 µg/mL (≈ 111 µM); in data set [5] it was 68.7 µg/mL (≈ 199 µM); in data set [10], 46.5 µg/mL (≈ 135 µM). Also, the LD50 at 336 h in data set [7] worked out at 275 mg/kg. Further, the inhibition at 50 µM in data set [1] is 87.6%. In data set [8] (Mus musculus, RAW264.7), the IC50 amounted to 23.2 µM. `COc1ccc(C2C(=O)c3ccc(OC)cc3C2c2ccccc2)cc1` (single isomer, unassigned; (-)) [listing 1 of 2 here] registered a median lethal dose (LD50) in [11] of 275 mg/kg. In data set [8] (raw264.7), the half-inhibitory concentration (IC50) is 23.7 µM. As to `COc1cc(OC)cc([C@@H]2C(=O)c3cc(OC)cc(OC)c3[C@H]2c2ccc3ccccc3c2)c1` (relative stereo), the inhibition at 50 µM in data set [1] is 47.4%. With `COc1ccc(C2C(=O)c3ccc(OC)cc3C2c2ccccc2)cc1` (single isomer, unassigned; (-)) [listing 2 of 2 here], the inhibition entry in [8] is “Dose-dependent effect”.

As for `COc1ccc([C@@H]2C(=O)c3ccc(OC)cc3[C@H]2c2ccc(C)cc2)cc1` (relative stereo), in data set [1], the inhibition at 50 µM came to 47.4%. Consider `COc1ccc([C@@H]2C(=O)c3ccc(OC)cc3[C@H]2c2cc(OC)cc(OC)c2)cc1` (relative stereo), for which, in data set [1], the inhibition at 50 µM turned out to be 51.6%. For the compound `COc1ccc([C@@H]2C(=O)c3ccc(OC)cc3[C@H]2c2ccc(-c3ccccc3)cc2)cc1` (relative stereo), in data set [1], the inhibition at 50 µM is 57.5%. As for `COc1ccc(C2C(=O)c3ccc(OC)cc3C2c2ccccc2)cc1` (single isomer, unassigned; (+)) [listing 1 of 2 here], in data set [8], the inhibition entry is “Dose-dependent effect”.

In the case of `COc1cc(OC)cc([C@@H]2C(=O)c3cc(OC)cc(OC)c3[C@H]2c2ccc(F)cc2)c1` (relative stereo), in data set [1], the inhibition at 50 µM was found to be 77.3%.

As for `CCOc1ccc([C@@H]2c3cc(OC)ccc3C(=O)[C@H]2c2ccc(OC)cc2)cc1` (relative stereo), the inhibition at 50 µM in data set [1] amounted to 84.4%. Consider `COc1cc(OC)cc([C@@H]2C(=O)c3cc(OC)cc(OC)c3[C@H]2c2ccc(C)cc2)c1`, for which, in data set [1], the inhibition at 50 µM is 83.3%. In the case of `COc1ccc([C@@H]2c3cc(OC)ccc3C(=O)[C@H]2c2ccc(OC)cc2)cc1` (relative stereo), the inhibition at 50 µM in data set [1] was found to be 79.3%. Same read-out and setting: the same measure for `COc1cc(OC)cc([C@@H]2C(=O)c3cc(OC)cc(OC)c3[C@H]2c2ccc(-c3ccccc3)cc2)c1` (relative stereo): 73.9%.

`CCOC(=O)[C@@H]1c2c(OC)cc(OC)cc2C(=O)[C@H]1c1cc(OC)cc(OC)c1` (relative stereo): the inhibition at 50 µM in data set [1] is 64.6%. `COc1cc(OC)cc([C@@H]2C(=O)c3cc(OC)cc(OC)c3[C@H]2C2CCCCC2)c1` (relative stereo): the inhibition at 50 µM in data set [1] is 77.3%. On to `COc1ccc([C@@H]2C(=O)c3ccc(OC)cc3[C@H]2c2ccc(OC(F)(F)F)cc2)cc1` (relative stereo), for which the inhibition at 50 µM in data set [1] was 76.3%. Still for that read-out and setting: as for `COc1cc(OC)cc([C@@H]2C(=O)c3cc(OC)cc(OC)c3[C@H]2Cc2ccccc2)c1` (relative stereo), the figure is 86.9%.

As to `COc1ccc(C2C(=O)c3ccc(OC)cc3C2c2ccccc2)cc1` (single isomer, unassigned; (+)) [listing 2 of 2 here], the IC50 in [8] (raw264.7) was found to be 23.5 µM. With `CCOc1ccc([C@@H]2c3c(OC)cc(OC)cc3C(=O)[C@H]2c2cc(OC)cc(OC)c2)cc1` (relative stereo), in [1], the inhibition at 50 µM was determined as 80.9%. With `COc1cc(OC)cc([C@@H]2c3c(OC)cc(OC)cc3C(=O)[C@H]2c2cc(OC)cc(OC)c2)c1` (relative stereo), in data set [1], the inhibition at 50 µM amounted to 59.4%. Consider `COc1cc(OC)cc([C@@H]2C(=O)c3cc(OC)cc(OC)c3[C@H]2c2cccc(F)c2)c1` (relative stereo), for which, in [1], the inhibition at 50 µM came out at 65.7%.

As for `COc1ccc(C2C(=O)c3ccc(OC)cc3C2c2ccccc2)cc1` (racemic) [listing 2 of 2 here], the result in data set [12] and in data set [18] was inactive. The inhibition entry in data set [13], in data set [8] and in data set [17] was “Dose-dependent effect” each time. Further, the Activity entry in data set [14], in data set [15] and in data set [16] was “Dose-dependent effect” throughout.

Take `COc1ccc([C@@H]2C(=O)c3ccc(OC)cc3[C@H]2c2cccc(F)c2)cc1` (relative stereo): the inhibition at 50 µM in data set [1] was 80%. Turning to `Oc1ccc(/C=C/c2cc(O)cc(O)c2)cc1` [RESVERATROL], the inhibition at 50 µM in data set [1] came out at 35%.

In the case of `COc1cc(OC)cc([C@@H]2C(=O)c3cc(OC)cc(OC)c3[C@H]2c2ccc(O)cc2)c1` (relative stereo), the inhibition at 50 µM in data set [1] was 65.6%.

With `COc1ccc([C@@H]2C(=O)c3ccc(OC)cc3[C@H]2c2ccc3ccccc3c2)cc1` (relative stereo), the inhibition at 50 µM in [1] came to 58.7%.

Take `COc1ccc([C@@H]2c3c(OC)cc(OC)cc3C(=O)[C@H]2c2cc(OC)cc(OC)c2)cc1` (relative stereo): the inhibition at 50 µM in data set [1] came out at 61%.

For `COc1ccc([C@@H]2C(=O)c3ccc(OC)cc3[C@H]2C2CCCCC2)cc1` (relative stereo), the inhibition at 50 µM in data set [1] was determined as 85.7%.
